The values below come from ChEMBL document CHEMBL1125084, “Synthesis and evaluation of a series of aryl[e]fused pyrazolo[4,3-c]pyridines with potential anxiolytic activity” (J Med Chem, 1990).

Assay [1] has as its target GABA-A receptor; anion channel. Briefly: Displacement of [3H]flunitrazepam from GABA-A Benzodiazepine receptor of rat brain membranes. The format is cell membranes, Membrane. A digest of the protocol:
(§1)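 Well-washed, frozen rat whole brain membranes incubated with 0.5 nM [3H]flunitrazepam; nonspecific binding defined with 10 µM clonazepam. IC50 from log concentration vs percent inhibition curves, Ki via Cheng-Prusoff; triplicate determinations.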
(Displacement assays read how much labelled ligand stays bound in the presence of the test substance.)

The subject of assay [2] is Mus musculus. In words: Percent of mice not grasping wire at a dose of 30 mg/Kg administered intraperitoneally in horizontal wire test; Inactive. Type of assay: functional, organism-based.
The species entered for assay [3] is Rattus norvegicus. In words: Evaluated for shock induced suppression of drinking by rat vogel test and number of shocks taken were reported. Type of assay: functional. A digest of the protocol:
(§2)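 Rats deprived of water, allowed 4 h drinking, then withdrawn overnight. On test day, free drinking for 30 s, then a mild footshock (0.225 mA, 0.5 s) for every 5 s of accumulated drinking in a 3 min session. Count of shocks taken recorded. Drug given ip to groups of 6-12 rats 30 min before testing; vehicle 1% methyl cellulose in 0.5% saline.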

Assay [4] concerns Mus musculus. Briefly: Percentage change in seizure threshold by pentylenetetrazole infusion method in mouse at a dose of 100 mg/Kg administered perorally. Type of assay: functional.
For assay [5], the system named is Rattus norvegicus. In words: Compound was administered at a dose of 10 mg/Kg intraperitoneally and was evaluated for shock induced suppression of drinking by rat vogel test and number of shocks taken were reported. The format is functional. The gist of the method:
as §2

The test system of assay [6] is Mus musculus. Briefly: Effective dose required for the percentage change in seizure threshold by anti-pentylenetetrazole test in mouse when administered perorally. The format is functional. Particulars: po. The gist of the method:
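Male CD-1 mice (18-24 g), groups of 10, dosed orally 60 min before testing. Lightly restrained mice received PTZ (8 mg/mL) by tail-vein infusion at 0.5 mL/min. Time to tonic hindlimb extension was converted to a PTZ threshold dose (mg/kg). Effect was expressed as % change in seizure threshold versus controls, with a two-tailed Student's t test.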

Assay [7] concerns Mus musculus. In words: Percent of mice not grasping wire at a dose of 300 mg/Kg administered intraperitoneally in horizontal wire test. Type of assay: functional.
Assay [8] concerns Mus musculus. Briefly: Compound was evaluated for horizontal wire test and percent of mice not grasping wire, it was administered intraperitoneally. The conditions noted are these: ip.
Assay [9] has as its system Mus musculus. In words: Compound was evaluated for horizontal wire test and percent of mice not grasping wire, it was administered perorally. Particulars: po.
The test system of assay [10] is Rattus norvegicus. Briefly: Compound was administered at a dose of 2.5 mg/Kg intraperitoneally and was evaluated for shock induced suppression of drinking by rat vogel test and number of shocks taken were reported. Type of assay: functional. The gist of the method: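 Rats had water for a 4-h period, then water was withdrawn overnight. On test day, after 30 s of free drinking, a 0.225 mA footshock lasting 0.5 s was given for every 5 s of accumulated drinking in a 3-min session. Drug was given ip to groups of 6-12 rats 30 min before testing. Vehicle controls received 1% methyl cellulose in 0.5% saline. Read-out was the number of shocks taken.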

Assay [11] concerns GABA-A receptor; anion channel. In words: Displacement of [3H]flunitrazepam from GABA-A Benzodiazepine receptor of rat brain membranes (Insoluble). Type of assay: cell membranes, Membrane. The gist of the method: as §1
For assay [12], the system named is Mus musculus. In words: Percentage change in seizure threshold by pentylenetetrazole infusion method in mouse at a dose of 30 mg/Kg administered perorally; Inactive. The format is functional, organism-based.
Assay [13] concerns Mus musculus. Briefly: Percentage change in seizure threshold by anti-pentylenetetrazole test in mouse at a dose of 30 mg/Kg administered perorally; Inactive. Type of assay: functional, organism-based.
Assay [14] has as its system Mus musculus. In words: Percent of mice not grasping wire at a dose of 30 mg/Kg administered intraperitoneally in horizontal wire test. Type of assay: functional.
Assay [15] deals with GABA-A receptor; anion channel. In words: Displacement of [3H]flunitrazepam from GABA-A Benzodiazepine receptor of rat brain membranes (insoluble). The format is cell membranes, Membrane. A digest of the protocol: as §1
Assay [16] relates to Rattus norvegicus. In words: Compound was administered at a dose of 20 mg/Kg intraperitoneally and was evaluated for shock induced suppression of drinking by rat vogel test and number of shocks taken were reported; Inactive. The format is functional, organism-based. A digest of the protocol:
as §2

For assay [17], the system named is Mus musculus. Briefly: Percentage change in seizure threshold by anti-pentylenetetrazole test in mouse at a dose of 100 mg/Kg administered perorally; Inactive. Type of assay: functional, organism-based.
The subject of assay [18] is Mus musculus. Briefly: Percentage change in seizure threshold by pentylenetetrazole infusion method in mouse at a dose of 30 mg/Kg administered perorally. The format is functional.
Assay [19] deals with Mus musculus. In words: Percentage change in seizure threshold by anti-pentylenetetrazole test in mouse at a dose of 30 mg/Kg administered perorally. Type of assay: functional.

SMILES strings stand for the structures. The source made the active and inactive calls.

One may read the Ki as the dissociation constant of the complex between target and ligand, obtained from inhibition or displacement. A high value points to weaker binding. The term ED50 denotes the dose at which the effect has come halfway, by size or by number of responders. A high value points to weaker potency.

`Cn1cnc2c3c(ccc21)ncc1c(=O)n(-c2ccc(Cl)cc2)[nH]c13` registered a Ki in assay [1] of 0.0018 µM. The outcome in the assay with Mus musculus [2] was inactive. The same molecule registered a No. of shocks in the assay listed under Rattus norvegicus [3] of 12.
Turning to `Cc1[nH]sc2ncc3c(=O)n(-c4ccc(Cl)cc4)nc3c12`, in [1], the Ki turned out to be 0.099 µM. The result with Mus musculus [2] was inactive. The molecule further came in with a Change with Mus musculus [4] of 48%. Besides, the No. of shocks in the assay listed under Rattus norvegicus [3] amounted to 11.9.
Turning to `O=C1C2C=Nc3ccccc3C2=NN1c1ccc(Cl)cc1` (centres undefined) [CGS-9896], in the assay on Rattus norvegicus [5], the No. of shocks was determined as 12.7. The affinity in assay [1], expressed as Ki, was 0.00035 µM. The molecule further gave an ED50 with Mus musculus [6] of 3.5 mg/kg. The same molecule returned an Activity in the assay with Mus musculus [7] of 30%.
For the molecule `CN1C(=O)CN=C(c2ccccc2)c2cc(Cl)ccc21` [DIAZEPAM], the figures for the ED50 in the assay on Mus musculus [8], in the assay on Mus musculus [6] and in the assay with Mus musculus [9] were 3.1 mg/kg, 1.5 mg/kg and 3.8 mg/kg, respectively. The same molecule displayed a No. of shocks in the assay with Rattus norvegicus [10] of 21.2.
Turning to `Cn1cc2c(=O)n(-c3ccc(Cl)cc3)nc-2c2sccc21`, in [11], the Ki result was “Insoluble”. In addition, the outcome in the assay on Mus musculus [2] was inactive. Moreover, the Change result with Mus musculus [12] is “inactive”. In addition, in the assay listed under Rattus norvegicus [3], the No. of shocks was found to be 16.8.
As for `O=c1c2cnc3c4ccccc4sc3c2[nH]n1-c1ccc(Cl)cc1`, the affinity in assay [1], expressed as Ki, was 0.81 µM. The result in the assay with Mus musculus [2] was inactive. In addition, the Change result with Mus musculus [12] is “inactive”. This molecule also yielded a No. of shocks in the assay filed under Rattus norvegicus [3] of 14.1.
`Cn1ncc2cc3c(cc21)ncc1c(=O)n(-c2ccc(Cl)cc2)[nH]c13` registered a Ki in assay [1] of 0.014 µM. The Change entry with Mus musculus [13] is “inactive”. For the same molecule, in the assay listed under Rattus norvegicus [3], the No. of shocks is 9.
With `Cn1c2ccccc2c2ncc3c(=O)n(-c4ccc(Cl)cc4)[nH]c3c21`, the Activity in the assay on Mus musculus [14] is given as 25%. The same molecule showed a No. of shocks in the assay filed under Rattus norvegicus [3] of 10. Also, the Ki result in assay [15] is “Insoluble”.
As for `Cn1c2c(cnc3ccsc32)c(=O)n1-c1ccc(Cl)cc1`, the Ki in [1] is 2.6 µM. Also, the Change result in the assay on Mus musculus [12] was “inactive”. Besides, the No. of shocks in the assay filed under Rattus norvegicus [3] was determined as 8.6.
In assay [1], `Cc1nc2ccsc2c2[nH]n(-c3ccc(Cl)cc3)c(=O)c12` displayed a Ki of 1 µM. In addition, in the assay on Mus musculus [4], the Change was 57%. In the assay listed under Rattus norvegicus [3], this molecule showed a No. of shocks of 6.1.
Molecule `Cc1ccc2c(ncc3c(=O)n(-c4ccc(Cl)cc4)[nH]c32)n1` gave a Ki in assay [1] of 11 µM. Besides, in the assay on Rattus norvegicus [16], the No. of shocks result was “inactive”. The Change result in the assay on Mus musculus [17] is “inactive”.
Consider `COc1c2cnc3ccsc3c2nn1-c1ccc(Cl)cc1`, for which the Ki result in assay [11] is recorded as “Insoluble”. In the assay on Mus musculus [12], the Change result was “inactive”. The molecule also registered a No. of shocks in the assay listed under Rattus norvegicus [3] of 13.4.
In turn, `O=c1c2c(-c3ccccc3)nc3ccsc3c2[nH]n1-c1ccc(Cl)cc1` yielded a Ki in assay [1] of over 1000 µM. In the assay with Mus musculus [18], this molecule registered a Change of 18%. In the assay filed under Rattus norvegicus [3], this molecule yielded a No. of shocks of 6.7.
`Cn1ncc2ccc3ncc4c(=O)n(-c5ccc(Cl)cc5)[nH]c4c3c21`: the Ki in [1] was 0.012 µM. The Change result in the assay with Mus musculus [13] was “inactive”. The outcome in the assay with Mus musculus [2] was inactive. Moreover, the No. of shocks in the assay filed under Rattus norvegicus [3] worked out at 13.
The molecule `O=c1c2cnc3ccsc3c2[nH]n1-c1ccc(Cl)cc1` had a Ki in [1] of 0.00046 µM. Further, in the assay with Mus musculus [2], the result was inactive. In addition, the No. of shocks in the assay filed under Rattus norvegicus [3] amounted to 14. Moreover, in the assay with Mus musculus [17], the Change entry was “inactive”.
`Cn1ncc2c3c(ccc21)ncc1c(=O)n(-c2ccc(Cl)cc2)[nH]c13` gave a Ki in [1] of 0.0024 µM. For the same molecule, the result in the assay with Mus musculus [2] was inactive. For the same molecule, the Change in the assay on Mus musculus [19] is on record as 37%. Also, in the assay listed under Rattus norvegicus [3], the No. of shocks came to 13.
`CCc1cc2c(ncc3c(=O)n(-c4ccc(Cl)cc4)[nH]c32)s1` had a Ki in assay [1] of 0.0018 µM. Moreover, in the assay with Mus musculus [2], the outcome was inactive. In the assay with Mus musculus [12], the Change result is “inactive”. In the assay filed under Rattus norvegicus [3], the No. of shocks amounted to 14.4.
With `Cn1cc2ccc3ncc4c(=O)n(-c5ccc(Cl)cc5)[nH]c4c3c2n1`, affinity in [1] was put at a Ki of 0.00029 µM. For the same molecule, the result with Mus musculus [2] was inactive. The molecule also had a No. of shocks in the assay filed under Rattus norvegicus [3] of 7.
As to `Cn1cc2c(ccc3ncc4c(=O)n(-c5ccc(Cl)cc5)[nH]c4c32)n1`, in assay [1], the affinity corresponds to a Ki of 0.00046 µM. Besides, in the assay on Mus musculus [13], the Change result is “inactive”. The result with Mus musculus [2] was inactive. Also, the No. of shocks in the assay listed under Rattus norvegicus [3] stood at 5.7.
Molecule `Oc1c2cnc3cscc3c2nn1-c1ccc(Cl)cc1` displayed a Ki in assay [1] of 0.00032 µM. Also, the result in the assay with Mus musculus [2] was inactive. The Change in the assay with Mus musculus [19] was determined as 47%. In the assay filed under Rattus norvegicus [3], the No. of shocks was 17.
On to `Clc1ccc(-n2nc3c(cnc4ccsc43)c2Cl)cc1`, for which the Change entry in the assay on Mus musculus [12] is “inactive”. This molecule came in with a No. of shocks in the assay listed under Rattus norvegicus [3] of 13.7. Moreover, the Ki entry in assay [15] is recorded as “Insoluble”.
